A short description of data set [1]: Toxicity against Artemia salina larvae. The format is organism-based. As to conditions: in vivo. A digest of the protocol: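 Quadruplicate wells; mortality counted after 24 and 36 h at 27 °C. LC50 from probit analysis of dose-mortality data from six independent experiments.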
For a further data set, the system named is Solanum lycopersicum. In words: Phytotoxicity in tomato leaf assessed as chlorosis in the leaf at 10^-5 M by tomato cutting assay. The format is organism-based. As to conditions: in vivo, 10 µM; call rule not given here. The method, boiled down: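 Young greenhouse tomato plants cut with razor; stems immersed in toxin solutions (10^-3 to 10^-6 M; compound in small MeOH volume diluted with water) 24 h at 22 °C, 12-h photoperiod, fluorescent light. Then moved to distilled water 48 h under same conditions; symptoms (e.g. chlorosis, wilting) scored visually.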

In another data set the test system is Pichia kluyveri. In words: Antifungal activity against Pichia kluyveri ITEM 1649 at 15 ug/disk by paper disk method. In kind it is functional. A digest of the protocol: (§1)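 Agar overlay disk diffusion on plant-derived filamentous fungi and yeasts: 0.7% water-agar seeded with 10^4 conidia/mL or a yeast cell suspension, poured over PDA. 6-mm cellulose disks were loaded from methanolic solutions and air-dried, with nystatin as comparator. Plates ran 24-72 h at 25 °C; inhibition halo was measured over three disks. Agar beneath disks was subcultured on PDA to separate fungicidal from fungistatic, scored in four classes; run twice, averaged.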

The next data set relates to Fusarium subglutinans. In words: Antifungal activity against Fusarium subglutinans at 15 ug/disk by paper disk method. In kind it is functional. A digest of the protocol: (§2)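 Agar diffusion: a 0.7% water-agar overlay carrying 10^4 conidia/mL (or yeast cells) is poured on PDA. 6-mm cellulose disks loaded with methanolic compound at 5 or 15 µg/disk are air-dried and applied, with nystatin as comparator. Plates incubated 24-72 h at 25 °C; inhibition halo diameter read from three disks. Agar under each disk is subcultured on PDA to score fungicidal/fungistatic effect. Experiment run twice and averaged.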

Data set [2] deals with Alternaria alternata. Nature of the data set: Antifungal activity against Alternaria alternata ITEM 468 at 15 ug/disk by paper disk method. In kind it is functional. The method, boiled down: as §2
The test system of data set [3] is Alternaria alternata. Nature of the data set: Antifungal activity against Alternaria alternata ITEM 511 at 15 ug/disk by paper disk method. The format is functional. A digest of the protocol:
as §2

The test system of data set [4] is Alternaria alternata. In words: Antifungal activity against Alternaria alternata ITEM 526 at 15 ug/disk by paper disk method. The format is functional. The method, boiled down: as §2
Data set [5] has as its system Alternaria alternata. Nature of the data set: Antifungal activity against Alternaria alternata ITEM 750 at 15 ug/disk by paper disk method. The format is functional. The method, boiled down:
as §2

For the next data set, the system named is Alternaria citri. In words: Antifungal activity against Alternaria citri ITEM 466 at 15 ug/disk by paper disk method. In kind it is functional. The method, boiled down:
(§3)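 Agar overlay diffusion: 0.7% water-agar with 10^4 conidia/mL of test fungus poured over PDA; 6-mm cellulose disks impregnated with methanolic compound solution, air-dried. Incubated 25 °C for 24-72 h by fungus; growth-inhibition halo diameter from three replicate disks. Agar under disks then subcultured on PDA to score fungicidal/fungistatic classes. Repeated twice, averaged.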

A further data set concerns Ascochyta rabiei. In words: Antifungal activity against Ascochyta rabiei ITEM 1067 at 15 ug/disk by paper disk method. In kind it is functional. The method, boiled down:
as §2

Another data set concerns Aspergillus flavus. In words: Antifungal activity against Aspergillus flavus ITEM 9 at 15 ug/disk by paper disk method. The format is functional. The method, boiled down:
as §2

A further data set has as its system Aspergillus parasiticus. In words: Antifungal activity against Aspergillus parasiticus ITEM 11 at 15 ug/disk by paper disk method. In kind it is functional. A digest of the protocol: as §2
In data set [6] the test system is Botrytis cinerea. Nature of the data set: Antifungal activity against Botrytis cinerea ITEM 966 at 15 ug/disk by paper disk method. In kind it is functional. The method, boiled down:
as §2

The test system of data set [7] is Botrytis cinerea. In words: Antifungal activity against Botrytis cinerea at 15 ug/disk by paper disk method. The format is functional. The method, boiled down: as §2
The subject of data set [8] is Cladosporium cladosporioides. Nature of the data set: Antifungal activity against Cladosporium cladosporioides ITEM 2079 at 15 ug/disk by paper disk method. In kind it is functional. A digest of the protocol: as §2
The subject of a further data set is Cladosporium cucumerinum. Nature of the data set: Antifungal activity against Cladosporium cucumerinum ITEM 2095 at 15 ug/disk by paper disk method. The format is functional. The method, boiled down:
as §2

In data set [9] the test system is Colletotrichum gloeosporioides. Nature of the data set: Antifungal activity against Colletotrichum gloeosporioides ITEM 1729 at 15 ug/disk by paper disk method. In kind it is functional. A digest of the protocol: as §2
A further data set has as its system Fusarium acuminatum. In words: Antifungal activity against Fusarium acuminatum ITEM 795 at 15 ug/disk by paper disk method. In kind it is functional. A digest of the protocol:
as §2

A further data set concerns Fusarium graminearum. Nature of the data set: Antifungal activity against Fusarium graminearum ITEM 2 at 15 ug/disk by paper disk method. The format is functional. The method, boiled down:
as §3

In another data set the test system is Fusarium verticillioides. In words: Antifungal activity against Fusarium moniliforme ITEM 1497 at 15 ug/disk by paper disk method. The format is functional. The method, boiled down:
as §2

Data set [10] has as its system Fusarium oxysporum. Nature of the data set: Antifungal activity against Fusarium oxysporum ITEM 149 at 15 ug/disk by paper disk method. The format is functional. The method, boiled down:
as §2

The test system of data set [11] is Fusarium oxysporum. In words: Antifungal activity against Fusarium oxysporum ITEM 1462 at 15 ug/disk by paper disk method. In kind it is functional. The method, boiled down:
as §2

The subject of a further data set is Penicillium verrucosum. Nature of the data set: Antifungal activity against Penicillium verrucosum ITEM 439 at 15 ug/disk by paper disk method. In kind it is functional. A digest of the protocol: as §1
For data set [12], the system named is Fusarium oxysporum f. sp. lycopersici. In words: Antifungal activity against Fusarium oxysporum f. sp. lycopersici ITEM 1462 at 15 ug/disk by paper disk method. The format is functional. The method, boiled down: as §2
The test system of a further data set is Fusarium incarnatum. Nature of the data set: Antifungal activity against Fusarium semitectum ITEM 393 at 15 ug/disk by paper disk method. In kind it is functional. The method, boiled down: as §2
The next data set concerns Plenodomus tracheiphilus. Nature of the data set: Antifungal activity against Phoma tracheiphilla ITEM 1605 at 15 ug/disk by paper disk method. The format is functional. The method, boiled down: as §1
Data set [13] relates to Penicillium brevicompactum. Nature of the data set: Antifungal activity against Penicillium brevicompactum ITEM 449 at 15 ug/disk by paper disk method. In kind it is functional. A digest of the protocol: as §1
Data set [14] has as its system Meyerozyma guilliermondii. Nature of the data set: Antifungal activity against Candida guilliermondii ITEM 1638 at 15 ug/disk by paper disk method. In kind it is functional. A digest of the protocol: as §2
The test system of the next data set is Candida maltosa. In words: Antifungal activity against Candida maltosa ITEM 1639 at 15 ug/disk by paper disk method. In kind it is functional. A digest of the protocol: as §2
The next data set relates to Kluyveromyces marxianus. Nature of the data set: Antifungal activity against Kluyveromyces fragilis ITEM 1657 at 15 ug/disk by paper disk method. In kind it is functional. The method, boiled down:
as §1

Another data set relates to Kluyveromyces lactis. In words: Antifungal activity against Kluyveromyces lactis ITEM 1656 at 15 ug/disk by paper disk method. The format is functional. A digest of the protocol:
as §1

Data set [15] has as its system Wickerhamomyces anomalus. Nature of the data set: Antifungal activity against Pichia anomala ITEM 1625 at 15 ug/disk by paper disk method. The format is functional. A digest of the protocol: as §1
Data set [16] has as its system Wickerhamomyces anomalus. Nature of the data set: Antifungal activity against Pichia anomala ITEM 1661 at 15 ug/disk by paper disk method. The format is functional. The method, boiled down: as §1
The subject of a further data set is Starmera dryadoides. In words: Antifungal activity against Pichia dryadoides ITEM 1663 at 15 ug/disk by paper disk method. In kind it is functional. The method, boiled down:
as §1

Data set [17] relates to Meyerozyma guilliermondii. In words: Antifungal activity against Pichia guilliermondii ITEM 1644 at 15 ug/disk by paper disk method. In kind it is functional. A digest of the protocol: as §1
The test system of a further data set is Saccharomyces cerevisiae. Nature of the data set: Antifungal activity against Saccharomyces cerevisiae ITEM 1633 at 15 ug/disk by paper disk method. The format is functional. A digest of the protocol: as §1
For the next data set, the system named is Rhodotorula mucilaginosa. In words: Antifungal activity against Rhodotorula pilimanae at 15 ug/disk by […]. In kind it is functional.

≈ marks a conversion by molar mass, not a printed value.

As a reminder, the LC50 is the concentration that kills 50% of the test population.

The compound `CC(=O)OC[C@@H](C)C1=C(O)C(=O)[C@@]2(C)C/C=C(\C)CC/C=C(\C)CC[C@H](O)/C(C)=C/C[C@H]12` [FUSAPROLIFERIN] showed a 50% lethal concentration (LC50) in data set [1] of 23.7 µg/mL (≈ 53.3 µM).

As to `CCCCc1ccc(C(=O)O)nc1` [FUSARIC ACID], the outcome with Solanum lycopersicum was Active.

With NYSTATIN, the results for the Activity in the data set on Pichia kluyveri and in the data set with Fusarium subglutinans were 16.5 mm and 24 mm, respectively. Further, the inhibition zone (IZ) was determined as 30.2 mm with Alternaria alternata [2]; 32.2 mm with Alternaria alternata [3]; 28.7 mm in the data set on Alternaria alternata [4]; 29.2 mm with Alternaria alternata [5]; 30 mm in the data set on Alternaria citri; 38.5 mm in the data set with Ascochyta rabiei. For the same compound, the inhibition zone (IZ) turned out to be 29 mm with Aspergillus flavus; 28.7 mm in the data set with Aspergillus parasiticus; 31.2 mm in the data set with Botrytis cinerea [6]; 31 mm with Botrytis cinerea [7]; 37.3 mm in data set [8]; 32.7 mm with Cladosporium cucumerinum. For the same compound, the inhibition zone (IZ) was 38.2 mm in [9]; 20.8 mm in the data set on Fusarium acuminatum; 25.9 mm with Fusarium graminearum; 18.7 mm in the data set with Fusarium verticillioides; 19.5 mm in the data set with Fusarium oxysporum [10]; 20 mm in the data set with Fusarium oxysporum [11]. Further, the inhibition zone (IZ) in the data set on Penicillium verrucosum was determined as 28.2 mm; in data set [12], 21.7 mm; with Fusarium incarnatum, 27 mm; in the data set on Plenodomus tracheiphilus it was 31.8 mm; in data set [13], 18.3 mm; in [14], 20 mm. For the same compound, the inhibition zone (IZ) in the data set on Candida maltosa came to 20 mm; with Kluyveromyces marxianus, 19.5 mm; in the data set on Kluyveromyces lactis it was 18 mm; in the data set on Wickerhamomyces anomalus [15], 18.8 mm; in the data set on Wickerhamomyces anomalus [16] it was 15 mm; with Starmera dryadoides, 19 mm. Besides, the inhibition zone (IZ) in [17] was 18.5 mm; with Saccharomyces cerevisiae it was 21 mm; in the data set on Rhodotorula mucilaginosa it was 28.5 mm.

For the origin of these results see ChEMBL document CHEMBL1155568, “Biological characterization of fusapyrone and deoxyfusapyrone, two bioactive secondary metabolites of Fusarium semitectum” (J Nat Prod, 2000).
